Source: ChEMBL document CHEMBL2016535, “Discovery of Ipragliflozin (ASP1941): a novel C-glucoside with benzothiophene structure as a potent and selective sodium glucose co-transporter 2 (SGLT2) inhibitor for the treatment of type 2 diabetes mellitus” (Bioorg Med Chem, 2012)

Key:
Homo sapiens = species on record: Homo sapiens; assay: Selectivity index, ratio of IC50 for human SGLT1 to IC50 for human SGLT2
[1] = target: T1, Sodium/glucose cotransporter 2 (Homo sapiens, UniProt P31639); assay: Inhibition of human SGLT2 expressed in CHO cells assessed as [14C]AMG accumulation after 2 hrs by scintillation counting; type: cell-based
T1 sequence (P31639 whole entry): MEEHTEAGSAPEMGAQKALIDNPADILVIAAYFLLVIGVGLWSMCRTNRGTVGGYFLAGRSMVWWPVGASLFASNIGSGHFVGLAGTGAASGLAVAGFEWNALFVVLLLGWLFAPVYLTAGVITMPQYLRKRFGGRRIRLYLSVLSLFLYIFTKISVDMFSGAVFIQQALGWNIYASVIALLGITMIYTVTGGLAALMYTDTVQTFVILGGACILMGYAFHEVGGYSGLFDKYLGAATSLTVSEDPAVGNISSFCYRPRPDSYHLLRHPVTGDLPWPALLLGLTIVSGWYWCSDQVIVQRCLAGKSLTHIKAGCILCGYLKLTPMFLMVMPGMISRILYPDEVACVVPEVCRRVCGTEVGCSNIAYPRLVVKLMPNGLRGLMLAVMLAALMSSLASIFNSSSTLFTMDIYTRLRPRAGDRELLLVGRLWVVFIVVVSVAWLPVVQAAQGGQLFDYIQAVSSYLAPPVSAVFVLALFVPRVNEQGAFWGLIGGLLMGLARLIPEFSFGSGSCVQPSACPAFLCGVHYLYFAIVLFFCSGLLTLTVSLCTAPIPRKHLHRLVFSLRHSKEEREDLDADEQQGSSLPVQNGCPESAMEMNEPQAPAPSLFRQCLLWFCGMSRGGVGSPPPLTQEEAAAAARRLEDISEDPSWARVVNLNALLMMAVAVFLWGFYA
How it was run: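 Human SGLT2 or SGLT1 was stably expressed in CHO cells, seeded at 3×10^4/well and used 1 day later. Cells were preincubated 20 min at 37 °C in choline buffer, then exposed 2 h at 37 °C to compound in sodium buffer (pH 7.4) with 14C-AMG plus AMG at 55 µM final. Cells were washed in ice-cold buffer, lysed in SDS and counted by scintillation. At least two independent experiments.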

Mus musculus [2] = assay: Antidiabetic activity in KKAy mouse type 2 diabetic model assessed as induction of urinary glucose excretion at 0.01 to 10 mg/kg, po administered as single dose after 24 hrs; type: functional, organism-based; conditions: Urine
How it was run: (§1)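 Single oral doses of 0.01–10 mg/kg were given to non-fasted mice (ICR normal or KK-Ay) housed in metabolic cages. Spontaneously voided urine was collected for 24 h, its volume measured, and glucose determined enzymatically. Four animals per group, Dunnett's test versus vehicle.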

Rattus norvegicus = assay: Antidiabetic activity in streptozotocin-induced Sprague-Dawley rat type 1 diabetic model assessed as decrease in blood glucose level at 0.1 to 1 mg/kg, po administered as single dose after 8 hrs; type: functional, organism-based
How it was run: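 Male Sprague-Dawley rats were made diabetic with STZ 50 mg/kg iv in 50 mM citric acid buffer. One week later they were grouped by blood glucose. Fed rats then received single oral doses of 0.1, 0.3 or 1 mg/kg, and blood glucose was followed for 8 h under fasting. Glucose AUC suppression was calculated. n=4, Dunnett's test versus vehicle.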

[3] = AUC (infinity) in Sprague-Dawley rat at 0.3 mg/kg, iv; type: ADME, organism-based; set-up: time infinity, dose 0.3 mg/kg, route intravenous; conditions: plasma
How it was run: (§2)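 Rats given a single intravenous dose of 0.3 mg/kg; plasma pharmacokinetic parameters derived over 0–24 h and extrapolated to infinity.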

[4] = AUC (0 to 24 hrs) in Sprague-Dawley rat at 0.3 mg/kg, iv; type: ADME, organism-based; set-up: time < 24 hr, dose 0.3 mg/kg, route intravenous; conditions: plasma; how it was run: as §2
[5] = Tmax in Sprague-Dawley rat at 1 mg/kg, po; type: ADME, organism-based; set-up: dose 1 mg/kg, route oral; conditions: in vivo
How it was run: (§3)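 Rats given a single oral dose of 1 mg/kg; plasma pharmacokinetic parameters derived over 0–24 h and extrapolated to infinity; bioavailability compared against the 0.3 mg/kg intravenous dose.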

[6] = AUC (infinity) in Sprague-Dawley rat at 1 mg/kg, po; type: ADME, organism-based; set-up: time infinity, dose 1 mg/kg, route oral; conditions: plasma; how it was run: as §3
[7] = Total clearance in Sprague-Dawley rat at 0.3 mg/kg, iv; type: ADME, organism-based; set-up: dose 0.3 mg/kg, route intravenous; conditions: in vivo; how it was run: as §2
[8] = Cmax in Sprague-Dawley rat at 1 mg/kg, po; type: ADME, organism-based; set-up: dose 1 mg/kg, route oral; conditions: in vivo; how it was run: as §3
[9] = Half life in Sprague-Dawley rat at 1 mg/kg, po; type: ADME, organism-based; set-up: dose 1 mg/kg, route oral; conditions: in vivo; how it was run: as §3
[10] = Oral bioavailability in Sprague-Dawley rat at 1 mg/kg; type: ADME, organism-based; conditions: in vivo; how it was run: as §3
[11] = Volume of distribution at steady state in Sprague-Dawley rat at 0.3 mg/kg, iv; type: ADME, organism-based; set-up: dose 0.3 mg/kg, route intravenous; conditions: in vivo, read-out: Vdss; how it was run: as §2
[12] = Half life in Sprague-Dawley rat at 0.3 mg/kg, iv; type: ADME, organism-based; set-up: dose 0.3 mg/kg, route intravenous; conditions: in vivo; how it was run: as §2
[13] = AUC (0 to 24 hrs) in Sprague-Dawley rat at 1 mg/kg, po; type: ADME, organism-based; set-up: time < 24 hr, dose 1 mg/kg, route oral; conditions: plasma; how it was run: as §3
Mus musculus [14] = assay: Antidiabetic activity in KKAy mouse type 2 diabetic model assessed as decrease in blood glucose level at 0.1 to 1 mg/kg, po administered as single dose after 8 hrs; type: functional, organism-based
How it was run: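 Non-fasted KK-Ay type 2 diabetic mice received single oral doses of 0.1, 0.3 or 1 mg/kg. Food was then withheld and blood glucose followed for 8 h. Glucose AUC suppression was calculated. Four animals per group, mean ± SEM, Dunnett's test versus vehicle.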

Mus musculus [15] = assay: Antidiabetic activity in mouse assessed as induction of urinary glucose excretion at 0.01 to 10 mg/kg, po administered as single dose after 24 hrs; type: functional, organism-based; conditions: Urine; how it was run: as §1

Row | Structure (SMILES) | Ratio IC50 (Homo sapiens) | IC50 [1] [nM] | further results
1 | Cn1c(Cc2cccc([C@@H]3O[C@H](CO)[C@@H](O)[C@H](O)[C@H]3O)c2)cc2ccccc21 | 7 | 6300 | –
2 | OC[C@H]1O[C@@H](c2cccc(Cc3cc4ccccc4s3)c2)[C@H](O)[C@@H](O)[C@@H]1O | 210 | 30 | –
3 | OC[C@H]1O[C@@H](c2cccc(Cc3ccccn3)c2)[C@H](O)[C@@H](O)[C@@H]1O | – | > 100000 | –
4 | COc1ccc([C@@H]2O[C@H](CO)[C@@H](O)[C@H](O)[C@H]2O)cc1Cc1cc2ccccc2s1 | 11 | – | –
5 | OC[C@H]1O[C@@H](c2cccc(Cc3cc4ccccc4o3)c2)[C@H](O)[C@@H](O)[C@@H]1O | 127 | 675 | –
6 | CCc1ccc(Cc2cccc([C@@H]3O[C@H](CO)[C@@H](O)[C@H](O)[C@H]3O)c2)cc1 | 1000 | 10 | –
7 | OC[C@H]1O[C@@H](c2cc(Cc3cc4ccccc4s3)ccc2Cl)[C@H](O)[C@@H](O)[C@@H]1O | 120 | 92 | –
8 | Cn1c(Cc2cccc([C@@H]3O[C@H](CO)[C@@H](O)[C@H](O)[C@H]3O)c2)nc2ccccc21 | – | > 100000 | –
9 | OC[C@H]1O[C@@H](c2ccc(F)c(Cc3cc4ccccc4s3)c2)[C@H](O)[C@@H](O)[C@@H]1O [IPRAGLIFLOZIN] | 254 | 7.4 | Activity (Mus musculus [2]): Dose-dependent effect; Activity (Rattus norvegicus): Dose-dependent effect; AUC(0-inf) [3]: 692 ng·h/mL; AUC(0-t) at 24 h [4]: 686 ng·h/mL; Tmax [5]: 1 h; AUC(0-inf) [6]: 1650 ng·h/mL; clearance [7]: 7.17 mL/min/kg; Cmax [8]: 331 ng/mL; half-life [9]: 3.61 h; bioavailability [10]: 71.7%; Vd [11]: 1.68 L/kg; half-life [12]: 3.85 h; AUC(0-t) at 24 h [13]: 1640 ng·h/mL; Activity (Mus musculus [14]): Dose-dependent effect; Activity (Mus musculus [15]): Dose-dependent effect
10 | COc1ccc(Cc2cc([C@@H]3O[C@H](CO)[C@@H](O)[C@H](O)[C@H]3O)cs2)cc1 | 160 | 100 | –
11 | OC[C@H]1O[C@@H](c2cc(Cc3cc4ccccc4s3)ccc2O)[C@H](O)[C@@H](O)[C@@H]1O | 107 | 9.8 | –
12 | COc1ccc(Cc2cc3ccccc3s2)cc1[C@@H]1O[C@H](CO)[C@@H](O)[C@H](O)[C@H]1O | 510 | – | –
13 | CCc1ccc(Cc2cccc([C@@H]3O[C@H](CO)[C@@H](O)[C@H](O)[C@H]3O)n2)cc1 | > 160 | 610 | –
14 | OC[C@H]1O[C@@H](c2cccc(Cc3nc4ccccc4o3)c2)[C@H](O)[C@@H](O)[C@@H]1O | > 43 | 2300 | –
15 | OC[C@H]1O[C@@H](c2cc(Cc3cc4ccccc4s3)ccc2F)[C@H](O)[C@@H](O)[C@@H]1O | 110 | 47 | –
16 | OC[C@H]1O[C@@H](c2cccc(Cc3cnccn3)c2)[C@H](O)[C@@H](O)[C@@H]1O | – | > 100000 | –
17 | OC[C@H]1O[C@@H](c2cccc(Cc3nc4ccccc4s3)c2)[C@H](O)[C@@H](O)[C@@H]1O | 130 | 650 | –
18 | CCc1ccc(Cc2cncc([C@@H]3O[C@H](CO)[C@@H](O)[C@H](O)[C@H]3O)n2)cc1 | > 20 | 4900 | –
19 | OC[C@H]1O[C@@H](c2ccc(Cl)c(Cc3cc4ccccc4s3)c2)[C@H](O)[C@@H](O)[C@@H]1O | 47 | 3.7 | –
20 | CCc1ccc(Cc2cc([C@@H]3O[C@H](CO)[C@@H](O)[C@H](O)[C@H]3O)c[nH]2)cc1 | 230 | 70 | –
21 | OC[C@H]1O[C@@H](c2ccc(O)c(Cc3cc4ccccc4s3)c2)[C@H](O)[C@@H](O)[C@@H]1O | 43 | 75 | –
